Two compounds from ChEMBL document CHEMBL4364274, “Synthesis and biological activity of glycyrrhetinic acid derivatives as antitumor agents” (Eur J Med Chem, 2019) can be followed below.

Assay [1] deals with A549. Description: Antiproliferative activity against human A549 cells incubated for 72 hrs by MTT assay. The format is functional, cell-based. The conditions noted are these: A549, 72 h. Put shortly:
(§1)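 Cells in exponential growth were plated at 3×10^3 cells/well and grown 24 h at 37 °C in 5% CO2. They were then exposed to a range of drug concentrations for 72 h. MTT (5 mg/mL solution) was added for 4 h, the medium was discarded, and formazan was dissolved in DMSO before reading A490. Drug-free wells served as blanks. % inhibition was calculated as 1 − (sample−blank)/(control−blank), and IC50 was taken as the concentration giving 50% inhibition.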

Assay [2] has as its system MCF7. In words: Antiproliferative activity against human MCF7 cells incubated for 72 hrs by MTT assay. It counts as functional, cell-based. To be noted: MCF7, 72 h. Put shortly:
as §1
(Formazan colour is commonly taken as a measure of viable cells.)

Assay [3] has as its system HepG2. In words: Antiproliferative activity against human HepG2 cells incubated for 72 hrs by MTT assay. It counts as functional, cell-based. The conditions noted are these: HepG2, 72 h. The essentials: as §1
For assay [4], the system named is HeLa. Description: Antiproliferative activity against human HeLa cells incubated for 72 hrs by MTT assay. It counts as functional, cell-based. The essentials: as §1
Assay [5] concerns MDCK. Description: Cytotoxicity against MDCK cells incubated for 72 hrs by MTT assay. It counts as cell-based. To be noted: Canis lupus familiaris. Put shortly: as §1
Assay [6] concerns HepG2. Description: Ratio of IC50 for GA to IC50 for test compound for human HepG2 cells. It counts as functional.
The subject of assay [7] is A549. Description: Induction of morphological changes in human A549 cells assessed as appearance of apoptotic body formation at 1 to 5 uM incubated for 72 hrs by DAPI staining by inverted phase-contrast microscopic method. The format is functional, cell-based. The essentials:
(§2)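 Exponentially growing A549 cells were plated at 2.4×10^4 cells/well, grown 24 h at 37 °C in 5% CO2, then exposed to 1, 3 or 5 μM for 72 h beside untreated controls. Cells were washed twice in PBS, fixed in 4% paraformaldehyde for 10 min, and stained with DAPI (10 µg/mL) for 1 min in the dark. Nuclei were examined by inverted microscope at 200×.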

The subject of assay [8] is A549. In words: Induction of morphological changes in human A549 cells assessed as condensation of chromatin at 1 to 5 uM incubated for 72 hrs by DAPI staining by inverted phase-contrast microscopic method. It counts as functional, cell-based. Put shortly:
as §2

The test system of assay [9] is A549. In words: Induction of morphological changes in human A549 cells assessed as formation of nuclear fragmentation at 1 to 5 uM incubated for 72 hrs by DAPI staining by inverted phase-contrast microscopic method. The format is functional, cell-based. The essentials: as §2
In assay [10] the test system is A549. Description: Induction of apoptosis in human A549 cells assessed as live cell at 1 uM incubated for 72 hrs by annexin V-FITC and PI staining based flow cytometric analysis (reference value: 90%). The format is functional. For orientation: Flow cytometry measures light scatter and fluorescence of single cells or particles in a stream.
Assay [11] relates to A549. In words: Induction of apoptosis in human A549 cells assessed as early apoptotic cells at 1 uM incubated for 72 hrs by annexin V-FITC and PI staining based flow cytometric analysis (reference value: 3.0%). The format is functional.
For assay [12], the system named is A549. Description: Induction of apoptosis in human A549 cells assessed as late apoptotic cells at 1 uM incubated for 72 hrs by annexin V-FITC and PI staining based flow cytometric analysis (reference value: 6.5%). It counts as functional.
Assay [13] deals with A549. In words: Induction of apoptosis in human A549 cells assessed as necrotic cells at 1 uM incubated for 72 hrs by annexin V-FITC and PI staining based flow cytometric analysis (reference value: 0.5%). It counts as functional.
Assay [14] relates to A549. In words: Induction of apoptosis in human A549 cells assessed as live cell at 3 uM incubated for 72 hrs by annexin V-FITC and PI staining based flow cytometric analysis (reference value: 90%). The format is functional.
Assay [15] has as its system A549. In words: Induction of apoptosis in human A549 cells assessed as early apoptotic cells at 3 uM incubated for 72 hrs by annexin V-FITC and PI staining based flow cytometric analysis (reference value: 3.0%). It counts as functional.
The subject of assay [16] is A549. In words: Induction of apoptosis in human A549 cells assessed as late apoptotic cells at 3 uM incubated for 72 hrs by annexin V-FITC and PI staining based flow cytometric analysis (reference value: 6.5%). It counts as functional.
Assay [17] deals with A549. Description: Induction of apoptosis in human A549 cells assessed as necrotic cells at 3 uM incubated for 72 hrs by annexin V-FITC and PI staining based flow cytometric analysis (reference value: 0.5%). It counts as functional.
Assay [18] concerns A549. In words: Induction of apoptosis in human A549 cells assessed as live cell at 5 uM incubated for 72 hrs by annexin V-FITC and PI staining based flow cytometric analysis (reference value: 90%). The format is functional.
Assay [19] has as its system A549. In words: Induction of apoptosis in human A549 cells assessed as early apoptotic cells at 5 uM incubated for 72 hrs by annexin V-FITC and PI staining based flow cytometric analysis (reference value: 3.0%). It counts as functional.
For assay [20], the system named is A549. In words: Induction of apoptosis in human A549 cells assessed as late apoptotic cells at 5 uM incubated for 72 hrs by annexin V-FITC and PI staining based flow cytometric analysis (reference value: 6.5%). It counts as functional.
The test system of assay [21] is A549. In words: Induction of apoptosis in human A549 cells assessed as necrotic cells at 5 uM incubated for 72 hrs by annexin V-FITC and PI staining based flow cytometric analysis (reference value: 0.5%). The format is functional.
Assay [22] concerns A549. Description: Induction of cell cycle arrest in human A549 cells assessed as accumulation at G1 phase at 1 uM incubated for 72 hrs by PI staining based flow cytometric analysis (reference value: 49.94%). The format is functional.
Assay [23] deals with A549. In words: Induction of cell cycle arrest in human A549 cells assessed as accumulation at S phase at 1 uM incubated for 72 hrs by PI staining based flow cytometric analysis (reference value: 31.41%). The format is functional.
Assay [24] concerns A549. In words: Induction of cell cycle arrest in human A549 cells assessed as accumulation at G2 phase at 1 uM incubated for 72 hrs by PI staining based flow cytometric analysis (reference value: 18.65%). It counts as functional.
The test system of assay [25] is A549. Description: Induction of cell cycle arrest in human A549 cells assessed as accumulation at G1 phase at 3 uM incubated for 72 hrs by PI staining based flow cytometric analysis (reference value: 49.94%). It counts as functional.
For assay [26], the system named is A549. In words: Induction of cell cycle arrest in human A549 cells assessed as accumulation at S phase at 3 uM incubated for 72 hrs by PI staining based flow cytometric analysis (reference value: 31.41%). It counts as functional.
Assay [27] has as its system A549. In words: Induction of cell cycle arrest in human A549 cells assessed as accumulation at G2 phase at 3 uM incubated for 72 hrs by PI staining based flow cytometric analysis (reference value: 18.65%). It counts as functional.
Assay [28] has as its system A549. Description: Induction of cell cycle arrest in human A549 cells assessed as accumulation at G1 phase at 5 uM incubated for 72 hrs by PI staining based flow cytometric analysis (reference value: 49.94%). It counts as functional.
Assay [29] relates to A549. In words: Induction of cell cycle arrest in human A549 cells assessed as accumulation at S phase at 5 uM incubated for 72 hrs by PI staining based flow cytometric analysis (reference value: 31.41%). It counts as functional.
The subject of assay [30] is A549. In words: Induction of cell cycle arrest in human A549 cells assessed as accumulation at G2 phase at 5 uM incubated for 72 hrs by PI staining based flow cytometric analysis (reference value: 18.65%). It counts as functional.
Assay [31] relates to A549. In words: Ratio of IC50 for GA to IC50 for test compound for human A549 cells. It counts as functional.

Calls of active or inactive are those of the source. No cut-off for these calls is given here.

Take `CC1(C)[C@@H](NC(=O)[C@@H]2CCCN2)CC[C@]2(C)[C@H]3C(=O)C=C4[C@@H]5C[C@@](C)(C(=O)OCc6ccccc6)CC[C@]5(C)CC[C@@]4(C)[C@]3(C)CC[C@@H]12`: the half-inhibitory concentration (IC50) in assay [1] stood at 3260 nM; in [2], 7620 nM; in assay [3] it was 2140 nM; in assay [4] it was 2210 nM; in assay [5], 2530 nM. In [6], the “Ratio IC50” value turned out to be 16.

With `C[C@H](N)C(=O)N[C@H]1CC[C@]2(C)[C@H]3C(=O)C=C4[C@@H]5C[C@@](C)(C(=O)OCc6ccccc6)CC[C@]5(C)CC[C@@]4(C)[C@]3(C)CC[C@H]2C1(C)C`, the IC50 in assay [1] came to 2110 nM; in assay [2], 2140 nM; in [3], 2440 nM; in [4] it was 2390 nM; in [5] it was 4640 nM. Also, the outcome in [7], in assay [8] and in assay [9] was Active. The Activity is recorded as 85% in assay [10]; 5.9% in assay [11]; 8.6% in assay [12]; 0.4% in assay [13]; 65.7% in assay [14]; 26.5% in assay [15]. Also, the Activity in assay [16] was 7.5%; in assay [17] it was 0.3%; in [18], 54%; in assay [19], 44.8%; in [20], 1.1%; in assay [21], 0%. The Activity in assay [22] was 53.09%; in assay [23], 31.05%; in [24], 15.86%; in assay [25] it was 56.45%; in assay [26], 33.59%; in [27], 9.96%. The Activity stood at 46.79% in assay [28], 53.21% in assay [29] and 0% in assay [30]. For the same compound, in [31], the “Ratio IC50” value is recorded as 18.

In general, IC50 refers to the concentration needed to halve the response being measured. A low value points to higher potency.
